Assay results reported in ChEMBL document CHEMBL1134227, “The design of phenylglycine containing benzamidine carboxamides as potent and selective inhibitors of factor Xa” (Bioorg Med Chem Lett, 2001).
“And” between values parts separate entries of the source, which are not always exact repeats. Identical values can stand only once.

Columns and labels:
Prothrombin = Prothrombin (Homo sapiens, UniProt P00734); assay: Affinity for human thrombin
Procedure, shortened: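 Chromogenic assay with 1 nM human thrombin and Pefachrome-TH substrate, in 100 mM phosphate buffer with 0.1% bovine serum albumin at pH 7.4. Compounds were dissolved in Me₂SO and diluted into the buffer. Hydrolysis was followed as the rise in optical density at 405 on a microplate reader.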

Coagulation factor X = Coagulation factor X (Homo sapiens, UniProt P00742); assay: Binding affinity against human coagulation factor Xa
Procedure, shortened: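 Human fXa at 100 pM final with Pefachrome-FXA substrate, in 100 mM phosphate buffer with 0.1% bovine serum albumin at pH 7.4. Compounds were taken from Me₂SO stocks into the buffer.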

Serine protease 1 = Serine protease 1 (Homo sapiens, UniProt P07477); assay: Binding affinity against human trypsin
Procedure, shortened: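 Human trypsin at 1 nM final with Pefachrome-TRY chromogenic substrate, in 100 mM phosphate, 0.1% bovine serum albumin, pH 7.4. Test compounds were dissolved in Me₂SO and diluted into the assay buffer. The read-out was the optical density increase at 405 from substrate cleavage.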

Coagulation factor X, sequence (P00742 41-179 limits assumed): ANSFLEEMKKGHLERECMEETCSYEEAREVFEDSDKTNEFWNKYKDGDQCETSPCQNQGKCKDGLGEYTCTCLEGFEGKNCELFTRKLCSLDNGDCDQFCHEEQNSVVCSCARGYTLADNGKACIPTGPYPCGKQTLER
Coagulation factor X, sequence (P00742 235-488 limits assumed): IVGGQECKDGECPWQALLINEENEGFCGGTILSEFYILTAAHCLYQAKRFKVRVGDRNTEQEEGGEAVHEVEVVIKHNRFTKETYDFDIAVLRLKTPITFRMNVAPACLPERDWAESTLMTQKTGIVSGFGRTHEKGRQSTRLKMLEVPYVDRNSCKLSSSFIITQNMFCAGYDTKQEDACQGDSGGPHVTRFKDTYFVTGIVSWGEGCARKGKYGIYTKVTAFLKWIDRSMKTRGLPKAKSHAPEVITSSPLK
Serine protease 1, sequence (P07477 whole entry): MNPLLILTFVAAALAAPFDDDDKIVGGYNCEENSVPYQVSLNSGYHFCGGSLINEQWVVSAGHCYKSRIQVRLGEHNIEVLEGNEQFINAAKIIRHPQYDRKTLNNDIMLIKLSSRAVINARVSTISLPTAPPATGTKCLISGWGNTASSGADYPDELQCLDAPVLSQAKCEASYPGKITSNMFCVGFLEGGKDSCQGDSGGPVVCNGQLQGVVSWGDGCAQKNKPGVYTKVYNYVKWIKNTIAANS

Compound	Ki (Prothrombin) [nM]	Ki (Coagulation factor X) [nM]	Ki (Serine protease 1)
N=C(N)c1cccc(C(=O)N[C@@H](C(=O)N2CCN(c3ccncc3)CC2)c2ccccc2)c1	17800	13	560 nM
N=C(N)c1cccc(C(=O)NC(C(=O)NCC2CCC(CN)CC2)c2ccc(-c3ccccc3)cc2)c1 (stereo unspecified)		800	1100 nM
CC(C)[C@H](NC(=O)c1cccc(C(=N)N)c1)C(=O)NCC1CCC(CN)CC1 (stereo partly specified)		38000	12600 nM
N=C(N)c1cccc(C(=O)NC(C(=O)NCC2CCC(CN)CC2)c2ccc(Cl)cc2)c1 (stereo unspecified)		2500	6000 nM
N=C(N)c1cccc(C(=O)N[C@@H](C(=O)NCCc2ccccc2)c2ccccc2)c1	3100	850	3300 nM
N=C(N)c1cccc(C(=O)NC(C(=O)NCC2CCC(CN)CC2)c2cccc3ccccc23)c1 (stereo unspecified)		100	2100 nM
N=C(N)c1cccc(C(=O)N[C@@H](C(=O)N2CCC(C(=O)c3ccc(F)cc3)CC2)c2ccccc2)c1	1180	10	540 nM
N=C(N)c1cccc(C(=O)NC(C(=O)NCC2CCC(CN)CC2)c2ccccc2)c1 (stereo unspecified)	6500		4500 nM and 5600 nM
COc1ccc(CNC(=O)[C@H](NC(=O)c2cccc(C(=N)N)c2)c2ccccc2)cc1	2300	28	5500 nM
CSCC[C@H](NC(=O)c1cccc(C(=N)N)c1)C(=O)NCC1CCC(CN)CC1 (stereo partly specified)		10500	7900 nM
CSCC[C@@H](NC(=O)c1cccc(C(=N)N)c1)C(=O)NCC1CCC(CN)CC1 (stereo partly specified)		2300	10000 nM
N=C(N)c1cccc(C(=O)N[C@@H](C(=O)N2CCN(Cc3ccccc3)CC2)c2ccccc2)c1	7940	120	2200 nM
N=C(N)c1cccc(C(=O)N[C@@H](C(=O)N2CCC(Cc3ccccc3)CC2)c2ccccc2)c1	1350	30	650 nM
N=C(N)c1cccc(C(=O)N[C@@H](C(=O)NCCCc2ccccc2)c2ccccc2)c1		145	2200 nM
N=C(N)c1cccc(C(=O)N[C@@H](C(=O)NCc2ccccc2)c2ccccc2)c1	8500	910	5400 nM
N=C(N)c1cccc(C(=O)NCC(=O)NCC2CCC(CN)CC2)c1 (stereo unspecified)			23000 nM
N=C(N)c1cccc(C(=O)N[C@@H](C(=O)N2CCC(C(=O)c3ccccc3)CC2)c2ccccc2)c1	1260		320 nM
N=C(N)c1cccc(C(=O)N[C@@H](C(=O)NCc2ccc(CN)cc2)c2ccccc2)c1	26000	500	4100 nM
N=C(N)c1cccc(C(=O)N[C@H](Cc2ccccc2)C(=O)NCC2CCC(CN)CC2)c1 (stereo partly specified)		25700	17400 nM
N=C(N)c1cccc(C(=O)N[C@@H](C(=O)NCC2CCC(CN)CC2)C2CCCCC2)c1 (stereo partly specified)		500	8500 nM
N=C(N)c1cccc(C(=O)N[C@@H](C(=O)N2CCN(C(=O)c3ccccc3)CC2)c2ccccc2)c1	7940		460 nM
CC(C)[C@@H](NC(=O)c1cccc(C(=N)N)c1)C(=O)NCC1CCC(CN)CC1 (stereo partly specified)			16200 nM
N=C(N)c1cccc(C(=O)N[C@H](C(=O)NCC2CCC(CN)CC2)C2CCCCC2)c1 (stereo partly specified)		7800	3600 nM
N=C(N)c1cccc(C(=O)N[C@@H](C(=O)N2CCN(c3ccc(F)cc3)CC2)c2ccccc2)c1	3800	15	1260 nM
Cc1ccc(CNC(=O)[C@H](NC(=O)c2cccc(C(=N)N)c2)c2ccccc2)cc1		42	4900 nM
N=C(N)c1cccc(C(=O)N[C@@H](Cc2ccccc2)C(=O)NCC2CCC(CN)CC2)c1 (stereo partly specified)		33900	12600 nM
N=C(N)c1cccc(C(=O)N[C@@H](C(=O)N2CCN(c3ccccc3)CC2)c2ccccc2)c1	1740	16	340 nM
N=C(N)c1cccc(C(=O)NC(C(=O)NCC2CCC(CN)CC2)c2cccc(Cl)c2)c1 (stereo in doubt; 9)		300	3900 nM
N=C(N)c1cccc(C(=O)NC(C(=O)NCC2CCC(CN)CC2)c2cccc(Cl)c2)c1 (stereo in doubt; 11)		300	5100 nM
